Tests used:
[1] = tested on: HL-60; test: Cytotoxicity against human HL60 cells after 48 hrs by MTT assay; format: functional, cell-based; conditions: HL-60, 48 h
Procedure, shortened: (§1)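 H460 or HL-60 cells were exposed to vehicle or compound for 48 h. Growth was read by MTT reduction at 570 nm, and IC50 was calculated.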

[2] = Cytotoxicity against human Hep3B cells after 48 hrs by MTT assay; format: functional, cell-based, Hep 3B2
Procedure, shortened: (§2)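 Hep 3B (hepatoma) or Detroit 551 (normal skin) cells, grown at 37 °C and 5% CO₂ in DMEM with 10% FBS, penicillin/streptomycin and 1% L-glutamine, were used in log phase. Cells were exposed to vehicle or compound for 48 h. Growth was read by MTT reduction at 570 nm, and IC50 was calculated.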

[3] = tested on: NCI-H460; test: Cytotoxicity against human H460 cells after 48 hrs by MTT assay; format: functional, cell-based; conditions: NCI-H460, 48 h; procedure, shortened: as §1
[4] = tested on: Detroit 551; test: Cytotoxicity against human Detroit 551 cells after 48 hrs by MTT assay; format: cell-based; conditions: Detroit 551, 48 h; procedure, shortened: as §2
[5] = tested on: Detroit 551; test: Selectivity ratio of IC50 for human Detroit 551 cells to IC50 for human Hep3B cells
[6] = tested on: Detroit 551; test: Selectivity ratio of IC50 for human Detroit 551 cells to IC50 for human H460 cells

SMILES | IC50 [1] | IC50 [2] | IC50 [3] | IC50 [4] | Ratio IC50 [5] | Ratio IC50 [6]
COc1ccc2[nH]c(-c3ccc(C)[se]3)cc(=O)c2c1O | 400 nM | 800 nM | 900 nM | > 50000 nM | – | –
COc1ccc2[nH]c(-c3cc[se]c3)cc(=O)c2c1OC | 1700 nM | 100000 nM | 100000 nM | > 100000 nM | – | –
O=c1cc(-c2ccc[se]2)[nH]c2cc3c(cc12)OCO3 | 500 nM | 800 nM | 1000 nM | 50000 nM | 50 | 50
COc1ccc2[nH]c(-c3ccc(C)[se]3)cc(=O)c2c1 | 400 nM | 3000 nM | 2000 nM | > 10000 nM | – | –
COc1ccc2[nH]c(-c3cc[se]c3)cc(=O)c2c1 | 700 nM | 3700 nM | 2300 nM | > 10000 nM | – | –
COc1ccc2[nH]c(-c3ccc[se]3)cc(=O)c2c1 | 600 nM | 3200 nM | 2400 nM | > 10000 nM | – | –
O=c1cc(-c2ccsc2)[nH]c2cc3c(cc12)OCO3 | 900 nM | 2200 nM | 4300 nM | > 25000 nM | – | –
O=c1cc(-c2ccoc2)[nH]c2cc3c(cc12)OCO3 | 3400 nM | 9600 nM | 15800 nM | > 25000 nM | – | –
COc1ccc2[nH]c(-c3cc[se]c3)cc(=O)c2c1O | 400 nM | 300 nM | 800 nM | > 100000 nM | – | –
Cc1ccc(-c2cc(=O)c3cc4c(cc3[nH]2)OCO4)s1 | 300 nM | 700 nM | 400 nM | > 5000 nM | – | –
COc1ccc2[nH]c(-c3ccc[se]3)cc(=O)c2c1OC | 7700 nM | > 100000 nM | 91500 nM | > 100000 nM | – | –
Cc1ccc(-c2cc(=O)c3cc4c(cc3[nH]2)OCO4)o1 | 4300 nM | 10000 nM | 9800 nM | > 10000 nM | – | –
Oc1cc(-c2cccs2)nc2cc3c(cc12)OCO3 | 1000 nM | 700 nM | 1000 nM | > 5000 nM | – | –
O=c1cc(-c2cc[se]c2)[nH]c2cc3c(cc12)OCO3 | 900 nM | 800 nM | 1400 nM | > 10000 nM | – | –
COc1ccc2[nH]c(-c3ccc(C)[se]3)cc(=O)c2c1OC | 3100 nM | > 50000 nM | > 50000 nM | > 50000 nM | – | –
COc1ccc2[nH]c(-c3ccc[se]3)cc(=O)c2c1O | 1100 nM | 700 nM | 400 nM | 100000 nM | – | –
Oc1cc(-c2ccco2)nc2cc3c(cc12)OCO3 | 6800 nM | > 15000 nM | > 15000 nM | > 15000 nM | – | –

From ChEMBL document CHEMBL1909500, “Synthesis and in vitro anticancer activity of 6,7-methylenedioxy (or 5-hydroxy-6-methoxy)-2-(substituted selenophenyl)quinolin-4-one analogs” (Eur J Med Chem, 2011)
